≈ marks a conversion by molar mass, not a printed value. Calls of active or inactive are those of the source. The calls are words filed in the database; no cut-off is given here.
Tests used:
Type in all cases: functional
[1] = test system: Mycobacterium tuberculosis; experiment: Antimycobacterial activity against rifampicin-resistant Mycobacterium tuberculosis ATCC 35338 after 7 days by resazurin microtitre assay
Outline: (§1)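 REMA MIC. Strains kept on Ogawa-Kudoh medium 14 days at 37 °C. Suspension vortexed and adjusted to McFarland tube 1 (3.2 × 10^6 cfu/mL), then diluted 1:20 in Middlebrook 7H9 with 10% OADC and glycerol. Compounds tested from 100 ug/mL down to 0.19 ug/mL. Incubated 7 days at 37 °C, resazurin added, 2 more days at 37 °C; colour change read.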

[2] = test system: Mycobacterium tuberculosis; experiment: Antimycobacterial activity against isoniazid-resistant Mycobacterium tuberculosis ATCC 35822 after 7 days by resazurin microtitre assay; outline: as §1
[3] = test system: Mycobacterium tuberculosis; experiment: Antimycobacterial activity against rifampicin-resistant Mycobacterium tuberculosis; outline: as §1

SMILES	MIC ([1]; ATCC 35338, 168 h) [µM]	MIC ([2]; ATCC 35822, 168 h) [µM]	MIC [1]	MIC [2]	MIC [3] [µg/mL]
CC1(C)CCc2c(c3ccccc3c3nc(-c4ccc(Cl)cc4)[nH]c23)O1	17.2 (≈ 6.24 µg/mL)	17.2 (≈ 6.24 µg/mL)			
CC1(C)CCc2c(c3ccccc3c3nc(-c4ccccc4[N+](=O)[O-])[nH]c23)O1	33.5 (≈ 12.5 µg/mL)	16.7 (≈ 6.24 µg/mL)			
C=CCC1=C(O)C(=O)c2ccccc2C1=O	117 (≈ 25 µg/mL)	467 (≈ 100 µg/mL)			
CC1(C)Cc2c(c3ccccc3c3nc(-c4ccccc4)[nH]c23)O1	318 (≈ 100 µg/mL)	> 318			
CC1(C)CCc2c(c3ccccc3c3nc(-c4ccccc4C#N)oc23)O1	17.6 (≈ 6.24 µg/mL)	17.6 (≈ 6.24 µg/mL)			
CC1(C)CCc2c(c3ccccc3c3nc(-c4cccc(C#N)c4)[nH]c23)O1			inactive	inactive	
NNC(=O)c1ccncc1 [ISONIAZID]	≤ 0.4	7.3 (≈ 1 µg/mL)			
CC1(C)CCc2c(c3ccccc3c3nc(-c4cccc(C#N)c4)oc23)O1	17.6 (≈ 6.24 µg/mL)	17.6 (≈ 6.24 µg/mL)			
CC1(C)CCc2c(c3ccccc3c3nc(-c4ccccc4Br)[nH]c23)O1	15.3 (≈ 6.23 µg/mL)	15.3 (≈ 6.23 µg/mL)			
CC1(C)CCc2c(c3ccccc3c3nc(-c4ccc(C#N)cc4)[nH]c23)O1			inactive	inactive	
CC1(C)CCc2c(c3ccccc3c3nc(-c4ccc(Br)cc4)[nH]c23)O1			inactive	inactive	
COc1ccccc1-c1nc2c([nH]1)c1c(c3ccccc32)OC(C)(C)CC1	17.4 (≈ 6.24 µg/mL)	17.4 (≈ 6.24 µg/mL)			
CO[C@H]1/C=C/O[C@@]2(C)Oc3c(C)c(O)c4c(O)c(c(/C=N/N5CCN(C)CC5)c(O)c4c3C2=O)NC(=O)/C(C)=C\C=C\[C@H](C)[C@H](O)[C@@H](C)[C@@H](O)[C@@H](C)[C@H](OC(C)=O)[C@@H]1C [RIFAMPIN]	> 4.8	≤ 0.1			
Cc1ccc(-c2nc3c([nH]2)c2c(c4ccccc43)OC(C)(C)C2)cc1	304 (≈ 100 µg/mL)	> 304			
CC1(C)CCc2c(c3ccccc3c3nc(-c4cccc([N+](=O)[O-])c4)[nH]c23)O1			inactive	inactive	
CC1(C)CCc2c(c3ccccc3c3nc(-c4cccc(F)c4)[nH]c23)O1	18 (≈ 6.24 µg/mL)	18 (≈ 6.24 µg/mL)			
CC1CC2=C(O1)c1ccccc1C(=O)C2=O (stereo not given)			inactive	inactive	

SMILES	MIC ([1]; ATCC 35338, 168 h) [µM]	MIC ([2]; ATCC 35822, 168 h) [µM]	MIC [1]	MIC [2]	MIC [3] [µg/mL]
CC1(C)CCc2c(c3ccccc3c3nc(-c4ccc(C(F)(F)F)cc4)[nH]c23)O1			inactive	inactive	
CC1(C)CCc2c(c3ccccc3c3nc(-c4ccc(C#N)cc4)oc23)O1	4.4 (≈ 1.56 µg/mL)	8.8 (≈ 3.12 µg/mL)			
CC1Cc2c(c3ccccc3c3nc(-c4ccc([N+](=O)[O-])cc4)oc23)O1 (stereo not given)	289 (≈ 100 µg/mL)	> 289			
CC1(C)CCc2c(c3ccccc3c3nc(-c4cnc5ccccc5c4)[nH]c23)O1			inactive	inactive	
CC1(C)CCc2c(c3ccccc3c3nc(-c4ccc(F)cc4)[nH]c23)O1	18 (≈ 6.24 µg/mL)	18 (≈ 6.24 µg/mL)			
C=CCC1Cc2c(c3ccccc3c3nc4ccccc4nc23)OC1(C)C (stereo not given)					0.78 (≈ 2.2 µM)
CC1(C)Cc2c(c3ccccc3c3nc(-c4ccc([N+](=O)[O-])cc4)oc23)O1		> 278			
CC1(C)CCc2c(c3ccccc3c3nc(-c4cccnc4)[nH]c23)O1			inactive	inactive	
Cc1ccccc1-c1nc2c([nH]1)c1c(c3ccccc32)OC(C)(C)CC1	4.5 (≈ 1.54 µg/mL)	4.5 (≈ 1.54 µg/mL)			
CC1(C)CCc2c(c3ccccc3c3nc(-c4cccc(Br)c4)[nH]c23)O1	15.3 (≈ 6.23 µg/mL)	15.3 (≈ 6.23 µg/mL)			
CC1(C)CCc2c(c3ccccc3c3nc(-c4ccccn4)[nH]c23)O1	19 (≈ 6.26 µg/mL)	19 (≈ 6.26 µg/mL)			
Cc1ccc(-c2nc3c(o2)c2c(c4ccccc43)OC(C)(C)C2)cc1		> 304			
CC1(C)CCc2c(c3ccccc3c3nc(-c4ccccc4)[nH]c23)O1	> 304	38 (≈ 12.5 µg/mL)			
CC1(C)CCc2c(c3ccccc3c3nc(-c4cc5ccccc5cn4)[nH]c23)O1	≤ 2	≤ 2			
CC1(C)CCc2c(c3ccccc3c3nc(-c4cccc(C(F)(F)F)c4)[nH]c23)O1	4 (≈ 1.59 µg/mL)	4 (≈ 1.59 µg/mL)			
CC1(C)CCc2c(c3ccccc3c3nc(-c4ccccc4C(F)(F)F)[nH]c23)O1	2 (≈ 0.793 µg/mL)	4 (≈ 1.59 µg/mL)			
CC1(C)CCc2c(c3ccccc3c3nc(-c4ccc([N+](=O)[O-])cc4)[nH]c23)O1		4.2 (≈ 1.57 µg/mL)	inactive		
